Assay results taken from ChEMBL document CHEMBL3600304, “Gageopeptins A and B, new inhibitors of zoospore motility of the phytopathogen Phytophthora capsici from a marine-derived bacterium Bacillus sp. 109GGC020” (Bioorg Med Chem Lett, 2015).
Values after ≈ are worked out from the molar mass of the structure shown. Active and inactive are the calls of the source. The rule behind the calls is not given here. Where a SMILES comes first, the peptide text is derived from it.

Experiments:
[1] = system: Phytophthora capsici; test: Inhibition of Phytophthora capsici zoospore motility at 5 ug/ml by homogeneous solution method; format: functional, organism-based; conditions: TDE = time-dependent effect
[2] = system: Phytophthora capsici; test: Inhibition of Phytophthora capsici zoospore motility after 15 to 60 mins by homogeneous solution method; format: functional, organism-based
[3] = system: Phytophthora capsici; test: Inhibition of Phytophthora capsici zoospore motility at 1 ug/ml after 15 to 60 mins by homogeneous solution method; format: functional, organism-based
[4] = system: Phytophthora capsici; test: Induction of Phytophthora capsici zoospore lytic activity at 1 ug/ml after 5 to 60 mins by homogeneous solution method; format: functional, organism-based
[5] = system: Phytophthora capsici; test: Induction of Phytophthora capsici zoospore lytic activity at 10 ug/ml after 60 mins by homogeneous solution method; format: functional, organism-based
[6] = system: Phytophthora capsici; test: Induction of Phytophthora capsici zoospore lytic activity at 50 ug/ml after 30 mins by homogeneous solution method; format: functional, organism-based
[7] = system: Rhizoctonia solani; test: Antifungal activity against Rhizoctonia solani by broth dilution assay; format: functional
How it was run: (§1)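 Broth dilution assay for the minimum growth-inhibitory concentration against Gram-positive and Gram-negative bacteria and fungi. Each organism was cultured under its own growth conditions.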

[8] = system: Colletotrichum acutatum; test: Antifungal activity against Colletotrichum acutatum by broth dilution assay; format: functional; how it was run: as §1
[9] = system: Botrytis cinerea; test: Antifungal activity against Botrytis cinerea by broth dilution assay; format: functional; how it was run: as §1
[10] = system: Staphylococcus aureus; test: Antibacterial activity against Staphylococcus aureus by broth dilution assay; format: functional; how it was run: as §1
[11] = system: Bacillus subtilis; test: Antibacterial activity against Bacillus subtilis by broth dilution assay; format: functional; how it was run: as §1
[12] = system: Salmonella typhi; test: Antibacterial activity against Salmonella typhi by broth dilution assay; format: functional, Salmonella enterica subsp. enterica serovar Typhi; conditions: Salmonella enterica
How it was run: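 Broth dilution test giving the minimum concentration that inhibits growth, run against Gram-positive and Gram-negative bacteria. Growth conditions were kept specific to each organism during culture.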

[13] = system: Pseudomonas aeruginosa; test: Antibacterial activity against Pseudomonas aeruginosa by broth dilution assay; format: functional; how it was run: as §1
[14] = system: Phytophthora capsici; test: Inhibition of Phytophthora capsici zoospore motility at 500 ug/ml after 15 to 60 mins by homogeneous solution method; format: functional, organism-based
[15] = system: Phytophthora capsici; test: Induction of Phytophthora capsici zoospore lytic activity at 500 ug/ml after 5 to 60 mins by homogeneous solution method; format: functional, organism-based

SMILES	inhibition [1]	IC50 [2] [µg/mL]	inhibition [2]	inhibition [3]	Activity [4]	Activity [5]	Activity [6]	MIC [7] [µg/mL]	MIC [8] [µg/mL]	MIC [9] [µg/mL]	MIC [10] [µg/mL]	MIC [11] [µg/mL]	MIC [12] [µg/mL]	MIC [13] [µg/mL]	inhibition [14]	Activity [15]
CCC(C)CC(C)CCCCCCCC[C@@H]1CC(=O)N[C@@H](CCC(=O)O)C(=O)N[C@@H](C(C)C)C(=O)N[C@@H](CC(C)C)C(=O)N[C@@H](C)C(=O)N[C@@H](CC(=O)O)C(=O)N[C@@H](CC(C)C)C(=O)N[C@@H](CC(C)C)C(=O)O1 (stereo partly drawn) (HELM PEPTIDE1{E.V.L.A.D.L.L}|CHEM1{[CCC(C)CC(C)CCCCCCCC[C@H](CC(=O)[*:1])O[*:2]]}$PEPTIDE1,CHEM1,1:R1-1:R1|PEPTIDE1,CHEM1,7:R2-1:R2$$$V2.0)	tde	1 (≈ 0.965 µM)	Dose-dependent effect	Active	Active	Active	Active	4 (≈ 3.86 µM)	8 (≈ 7.72 µM)	4 (≈ 3.86 µM)	16 (≈ 15.4 µM)	16 (≈ 15.4 µM)	16 (≈ 15.4 µM)	16 (≈ 15.4 µM)	–	–
CCC(C)CCCCCCCCCC[C@@H]1CC(=O)N[C@@H](CCC(=O)O)C(=O)N[C@@H](C(C)C)C(=O)N[C@@H](CC(C)C)C(=O)N[C@@H](C)C(=O)N[C@@H](CC(=O)O)C(=O)N[C@@H](CC(C)C)C(=O)N[C@@H](CC(C)C)C(=O)O1 (stereo partly drawn) (HELM PEPTIDE1{E.V.L.A.D.L.L}|CHEM1{[CCC(C)CCCCCCCCCC[C@H](CC(=O)[*:1])O[*:2]]}$PEPTIDE1,CHEM1,1:R1-1:R1|PEPTIDE1,CHEM1,7:R2-1:R2$$$V2.0)	tde	400 (≈ 391 µM)	Dose-dependent effect	–	–	–	–	8 (≈ 7.83 µM)	8 (≈ 7.83 µM)	8 (≈ 7.83 µM)	16 (≈ 15.7 µM)	32 (≈ 31.3 µM)	32 (≈ 31.3 µM)	16 (≈ 15.7 µM)	Active	inactive
C[C@@H]1[C@H](O)[C@@H](C)/C=C/C=C/C=C/C=C/C=C/C=C/C=C/[C@H](O[C@@H]2O[C@H](C)[C@@H](O)[C@H](N)[C@@H]2O)C[C@@H]2O[C@](O)(C[C@@H](O)C[C@@H](O)[C@H](O)CC[C@@H](O)C[C@@H](O)CC(=O)O[C@H]1C)C[C@H](O)[C@H]2C(=O)O [AMPHOTERICIN B]	–	–	–	–	–	–	–	1 (≈ 1.08 µM)	1 (≈ 1.08 µM)	1 (≈ 1.08 µM)	–	–	–	–	–	–
CC[C@H]1OC(=O)[C@H](C)[C@@H](O[C@H]2C[C@@](C)(OC)[C@@H](O)[C@H](C)O2)[C@H](C)[C@@H](O[C@@H]2O[C@H](C)C[C@H](N(C)C)[C@H]2O)[C@](C)(O)C[C@@H](C)CN(C)[C@H](C)[C@@H](O)[C@]1(C)O [AZITHROMYCIN]	–	–	–	–	–	–	–	–	–	–	2 (≈ 2.67 µM)	2 (≈ 2.67 µM)	2 (≈ 2.67 µM)	2 (≈ 2.67 µM)	–	–
